Source: ChEMBL document CHEMBL1127029, “Synthesis and evaluation of 2-pyridinone derivatives as specific HIV-1 reverse transcriptase inhibitors. 3. Pyridyl and phenyl analogs of 3-aminopyridin-2(1H)-one” (J Med Chem, 1993)
Where a name gives a salt, the structure may show the parent alone.

Experiments:
[1] = target: Human immunodeficiency virus type 1 reverse transcriptase (Human immunodeficiency virus 1, UniProt Q72547); experiment: In vitro inhibitory concentration against HIV-1 reverse transcriptase using rC-dG template primer
[2] = tested on: MT4; experiment: Cell culture inhibitory concentration against spread of HIV-I infection in MT-4 cells was determined; assay type: functional; conditions: Homo sapiens, read-out: CIC95
Method in brief: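 Spread of HIV-1 infection in MT-4 cell culture; the read-out is HIV-1 p24 core antigen by ELISA. The value is the lowest concentration giving ≥95% inhibition of infection spread (CIC95).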

| Compound | IC50 [1] | IC95 [2] |
| --- | --- | --- |
| CCc1cc(NCc2ccccc2COC)c(O)nc1C | 35500 nM |  |
| CCc1cc(NCc2cccnc2OC)c(O)nc1C | 680 nM | 800 nM |
| CCc1cc(NCc2ccc(C)cc2OC)c(O)nc1C | 32 nM |  |
| CCc1ccccc1CNc1cc(CC)c(C)[nH]c1=O | 6900 nM |  |
| CCc1ccc(CNc2cc(CC)c(C)nc2O)c(OC)c1 | 510 nM |  |
| CC(C)=CCN1Cc2cccc3[nH]c(=S)n(c23)C[C@@H]1C | 70 nM | 200 nM |
| CCc1cc(CCc2cc(CC)c(C)nc2O)c(O)nc1C | 400 nM |  |
| CCc1cc(NCc2nc(CC)c(C)cc2OC)c(O)nc1C | 70 nM |  |
| CCNc1cccnc1N1CCN(C(=O)c2cc3cc(OC)ccc3[nH]2)CC1 [ATEVIRDINE MESYLATE] |  | 1500 nM |
| CCc1cc(NCc2ccccc2C(F)(F)F)c(=O)[nH]c1C | 12500 nM |  |
| CCc1cc(NCc2nc(C)c(C)cc2OC)c(O)nc1C | 70 nM | 100 nM |
| CCc1ccc(OC)c(CNc2cc(CC)c(C)nc2O)c1 | 32 nM |  |
| CCc1cc(CCc2nc3ccccc3o2)c(O)nc1C | 20 nM |  |
| CCc1cc(NCc2ncccc2OC)c(=O)[nH]c1C | 1550 nM |  |
| CCc1cc(NCc2nc3c(cc2OC)CCC3)c(O)nc1C | 40 nM |  |
| CCc1cc(NCc2cc(C)c(C)cc2OC)c(O)nc1C | 8 nM | 13 nM |
| CCc1cc(NCc2ccccc2O)c(=O)[nH]c1C | 4600 nM |  |
| CCc1cc(NCc2ccccc2C#N)c(=O)[nH]c1C | 790 nM |  |
| CCc1cc(CNc2cc(CC)c(C)[nH]c2=O)c(OC)cc1C | 33 nM |  |
| CCc1cc(NCc2ccccc2Cl)c(O)nc1C | 1450 nM |  |
| CCc1cc(NCc2c(C)cccc2OC)c(=O)[nH]c1C | 1300 nM |  |
| CCc1cc(NCc2cnccc2OC)c(=O)[nH]c1C | 10000 nM |  |
| Cc1ccnc2c1NC(=O)c1cccnc1N2C1CC1 [NEVIRAPINE] |  | 100 nM |

| Compound | IC50 [1] | IC95 [2] |
| --- | --- | --- |
| CCc1cc(NCc2cccc(C)c2OC)c(O)nc1C | 3800 nM |  |
| CCc1cc(NCc2cc3c(nc2OC)CCCC3)c(O)nc1C | 35 nM |  |
| CCc1cc(NCc2cc3c(cc2OC)CCC3)c(=O)[nH]c1C | 40 nM |  |
| CCc1cc(NCc2nc3c(cc2OC)CCCC3)c(O)nc1C | 47 nM |  |
| CCc1cc(NCc2cc(C)c(C)nc2OC)c(O)nc1C | 9 nM | 50 nM |
| CCc1cc(NCc2ccccc2OC)c(O)nc1C | 265 nM | 400 nM |
| CCOCn1c(Sc2ccccc2)c(CC)c(=O)[nH]c1=O | 32 nM | 100 nM |
| CCc1cc(CNc2cc(CC)c(C)nc2O)c(O)nc1C | 91 nM |  |
| CCc1cc(NCc2cc(CC)c(C)nc2OC)c(O)nc1C | 19 nM | 13 nM |
| CCc1cc(NCc2ccncc2OC)c(=O)[nH]c1C | 110000 nM |  |
| CCc1cc(NCc2cc(C)ccc2OC)c(O)nc1C | 23 nM |  |
| CCc1cc(NCc2nc3c(Cl)ccc(Cl)c3o2)c(O)nc1C [L-697661] |  | 50 nM |
| CCc1cc(NCc2ccccc2C)c(O)nc1C | 2200 nM |  |
| CCc1cc(NCc2ccc(OC)cc2)c(O)nc1C | 7500 nM |  |
| CCc1cc(CCc2cc(CC)c(C)nc2OC)c(O)nc1C | 65 nM |  |
| CCc1cc(NCc2ccccc2F)c(O)nc1C | 1400 nM |  |
| CCOc1ccccc1CNc1cc(CC)c(C)nc1O | 350 nM |  |
| CCc1cc(NCc2ccccc2N)c(O)nc1C | 28000 nM |  |
| CCc1cc(NCc2cccc(OC)c2)c(=O)[nH]c1C | 1250 nM |  |
| CCc1cc(NCc2ccccc2SC)c(=O)[nH]c1C | 1500 nM |  |
| CCc1cc(NCc2cc3ccccc3nc2OC)c(O)nc1C | 34 nM |  |
| CCc1cc(NCc2ccccc2[N+](=O)[O-])c(=O)[nH]c1C | 530 nM |  |
